# Active and inactive are the calls of the source. No cut-off for these calls is given here.
# Key:
# BCL1 = assay: Inhibition of PTEN expression in mouse BCL1 cells after 62 hrs by Western blotting; format: functional, cell-based; details: BCL1, 62 h
# Outline: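 BCL1 cells were grown in DMEM with 10% FBS at 37 °C, 5% CO2. Compound was delivered to 2×10^6 cells by electroporation (200 V, 1000 uF, 13 ohms), and cells were harvested 62 h later. Western blot of RIPA lysates used rabbit anti-PTEN and anti-CD40 (1:1000) with HRP secondary and ECL detection. PTEN was normalized to CD40. n=3, mean ± SD.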
# Mus musculus [1] = assay: Toxicity in Balb/C mouse assessed as change in blood urea nitrogen levels at 10 to 40 mg/kg, ip administered thrice a week for 2 weeks measured 48 hrs after last dose; format: organism-based; design: dose 10-40 mg/kg, route intraperitoneal; details: in vivo
# Outline: (§1)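 Male Balb/c mice, 6–8 wk, n=4/group, received compound i.p. in PBS (10 ul/g) 3x/wk for 2 wk. Body weight was monitored throughout. At 48 h after the last dose, mice were anesthetized with isoflurane and bled by cardiac puncture. Serum AST, ALT, BUN, bilirubin, glucose and triglycerides were compared with the saline group. ALT rise below 2x normal was counted as absent.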
# Mus musculus [2] = assay: Inhibition of PTEN expression in Balb/C mouse white adipose tissue assessed as reduction of full length transcript at 10 to 40 mg/kg, ip administered thrice a week for 2 weeks measured 48 hrs after last dose […]; format: functional, organism-based
# Mus musculus [3] = assay: Toxicity in Balb/C mouse assessed as change in body weight at 10 to 40 mg/kg, ip administered thrice a week for 2 weeks measured 48 hrs after last dose; format: organism-based; design: dose 10-40 mg/kg, route intraperitoneal; details: in vivo; outline: as §1
# Mus musculus [4] = assay: Toxicity in Balb/C mouse assessed as change in serum bilirubin levels at 10 to 40 mg/kg, ip administered thrice a week for 2 weeks measured 48 hrs after last dose; format: organism-based; design: dose 10-40 mg/kg, route intraperitoneal; details: in vivo; outline: as §1
# Mus musculus [5] = assay: Toxicity in Balb/C mouse assessed as change in serum glucose levels at 10 to 40 mg/kg, ip administered thrice a week for 2 weeks measured 48 hrs after last dose; format: organism-based; design: dose 10-40 mg/kg, route intraperitoneal; details: in vivo; outline: as §1
# Mus musculus [6] = assay: Toxicity in Balb/C mouse assessed as change in serum triglyceride levels at 10 to 40 mg/kg, ip administered thrice a week for 2 weeks measured 48 hrs after last dose; format: organism-based; design: dose 10-40 mg/kg, route intraperitoneal; details: in vivo; outline: as §1
# Mus musculus [7] = assay: Toxicity in Balb/C mouse assessed as change in serum ALT levels at 10 to 40 mg/kg, ip administered thrice a week for 2 weeks measured 48 hrs after last dose; format: organism-based; design: dose 10-40 mg/kg, route intraperitoneal; details: in vivo; outline: as §1
# Mus musculus [8] = assay: Inhibition of PTEN expression in Balb/C mouse liver at 10 to 40 mg/kg, ip administered thrice a week for 2 weeks measured 48 hrs after last dose by Western blot analysis; format: functional, organism-based
# Outline: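 Male Balb/c mice, 6–8 wk, n=4/group, dosed i.p. in PBS 3x/wk for 2 wk and killed 48 h after the last dose. Tissue was homogenized in RIPA buffer with protease inhibitors, and protein was measured by Lowry assay. Lysates were run on 10% PAGE and blotted to PVDF. Blots were probed with rabbit anti-PTEN (1:1000) and HRP anti-rabbit (1:2500), with ECL detection.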
# Mus musculus [9] = assay: Toxicity in Balb/C mouse assessed as change in serum AST levels at 10 to 40 mg/kg, ip administered thrice a week for 2 weeks measured 48 hrs after last dose; format: organism-based; design: dose 10-40 mg/kg, route intraperitoneal; details: in vivo; outline: as §1
# Mus musculus [10] = assay: Toxicity in Balb/C mouse assessed as increase in spleen weight at 40 mg/kg, ip administered thrice a week for 2 weeks measured 48 hrs after last dose; format: organism-based; design: dose 40 mg/kg, route intraperitoneal; details: in vivo
# Outline: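 Male Balb/c mice, 6–8 wk, n=4/group, were dosed i.p. in PBS 3x/wk for 2 wk at 40 mg/kg. They were killed by cervical dislocation 48 h after the last dose. Spleen weight was taken at necropsy and compared with the saline-treated group.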
# Mus musculus [11] = assay: Inhibition of PTEN expression in Balb/C mouse white adipose tissue assessed as upregulation of isoform lacking exon at 10 to 40 mg/kg, ip administered thrice a week for 2 weeks measured 48 hrs after last dose […]; format: functional, organism-based
# Mus musculus [12] = assay: Inhibition of PTEN expression in Balb/C mouse kidney at 10 to 40 mg/kg, ip administered thrice a week for 2 weeks measured 48 hrs after last dose
smiles,measurement,setting,value
Cc1cn(CC(=O)N(CCNC(=O)CN(CCNC(=O)CN(CCNC(=O)CN(CCNC(=O)CN(CCN)C(=O)Cn2cnc3c(N)ncnc32)C(=O)Cn2cnc3c(=O)[nH]c(N)nc32)C(=O)Cn2cc(C)c(=O)[nH]c2=O)C(=O)Cn2cc(C)c(=O)[nH]c2=O)CC(=O)NCCN(CC(=O)NCCN(CC(=O)NCCN(CC(=O)NCCN(CC(=O)NCCN(CC(=O)NCCN(CC(=O)NCCN(CC(=O)NCCN(CC(=O)NCCN(CC(=O)NCCN(CC(=O)N[C@@H](CCCCN)C(N)=O)C(=O)Cn2cnc3c(N)ncnc32)C(=O)Cn2cnc3c(=O)[nH]c(N)nc32)C(=O)Cn2cnc3c(N)ncnc32)C(=O)Cn2cnc3c(=O)[nH]c(N)nc32)C(=O)Cn2cnc3c(N)ncnc32)C(=O)Cn2cc(C)c(=O)[nH]c2=O)C(=O)Cn2ccc(N)nc2=O)C(=O)Cn2ccc(N)nc2=O)C(=O)Cn2cnc3c(N)ncnc32)C(=O)Cn2ccc(N)nc2=O)c(=O)[nH]c1=O,IC50,BCL1,2.4 µM
Cc1cn(CC(=O)N(CCNC(=O)CN(CCNC(=O)CN(CCNC(=O)CN(CCNC(=O)CN(CCNC(=O)CN(CCNC(=O)CN(CCNC(=O)CN(CCNC(=O)CN(CCNC(=O)CN(CCNC(=O)CN(CCNC(=O)CN(CCNC(=O)[C@H](CCCCN)N(CCNC(=O)[C@H](CCCCN)NC(=O)[C@H](CCCCN)NC(=O)[C@H](CCCCN)NC(=O)[C@H](CCCCN)NC(=O)[C@H](CCCCN)NC(=O)[C@H](CCCCN)NC(=O)[C@H](CCCCN)NC(=O)[C@@H](N)CCCCN)C(=O)Cn2cc(C)c(=O)[nH]c2=O)C(=O)Cn2ccc(N)nc2=O)C(=O)Cn2cc(C)c(=O)[nH]c2=O)C(=O)Cn2cnc3c(N)ncnc32)C(=O)Cn2cnc3c(N)ncnc32)C(=O)Cn2ccc(N)nc2=O)C(=O)Cn2ccc(N)nc2=O)C(=O)Cn2cnc3c(N)ncnc32)C(=O)Cn2ccc(N)nc2=O)C(=O)Cn2cnc3c(N)ncnc32)C(=O)Cn2cc(C)c(=O)[nH]c2=O)C(=O)Cn2ccc(N)nc2=O)CC(=O)NCCN(CC(=O)NCCN(CC(=O)NCCN(CC(=O)N[C@@H](CCCCN)C(N)=O)C(=O)Cn2cnc3c(N)ncnc32)C(=O)Cn2cnc3c(=O)[nH]c(N)nc32)C(=O)Cn2ccc(N)nc2=O)c(=O)[nH]c1=O,Activity,Mus musculus [1],Non-toxic
same,Activity,Mus musculus [2],inactive
same,Activity,Mus musculus [3],Non-toxic
same,Activity,Mus musculus [4],Non-toxic
same,Activity,Mus musculus [5],Non-toxic
same,Activity,Mus musculus [6],Non-toxic
same,Activity,Mus musculus [7],Non-toxic
same,inhibition,Mus musculus [8],inactive
same,Activity,Mus musculus [9],Non-toxic
same,Activity,Mus musculus [10],145%
same,Activity,Mus musculus [11],inactive
same,inhibition,Mus musculus [12],inactive
COCCO[C@@H]1[C@H](OP(=O)(S)OC[C@H]2O[C@@H](n3cc(C)c(=O)[nH]c3=O)C[C@@H]2OP(=O)(S)OC[C@H]2O[C@@H](n3cnc4c(N)ncnc43)[C@H](OCCOC)[C@@H]2OP(=O)(S)OC[C@H]2O[C@@H](n3cnc4c(=O)[nH]c(N)nc43)[C@H](OCCOC)[C@@H]2OP(=O)(S)OC[C@H]2O[C@@H](n3cnc4c(N)ncnc43)[C@H](OCCOC)[C@@H]2OP(=O)(S)OC[C@H]2O[C@@H](n3cnc4c(=O)[nH]c(N)nc43)[C@H](OCCOC)[C@@H]2OP(=O)(S)OC[C@H]2O[C@@H](n3cnc4c(N)ncnc43)[C@H](OCCOC)[C@@H]2OP(=O)(S)OC[C@H]2O[C@@H](n3cnc4c(N)ncnc43)[C@H](OCCOC)[C@@H]2OP(=O)(S)OC[C@H]2O[C@@H](n3cnc4c(N)ncnc43)[C@H](OCCOC)[C@@H]2OP(=O)(S)OC[C@H]2O[C@@H](n3cnc4c(=O)[nH]c(N)nc43)[C@H](OCCOC)[C@@H]2O)[C@@H](COP(=O)(S)O[C@H]2[C@@H](OCCOC)[C@H](n3ccc(N)nc3=O)O[C@@H]2COP(=O)(S)O[C@H]2[C@@H](OCCOC)[C@H](n3cnc4c(N)ncnc43)O[C@@H]2COP(=O)(S)O[C@H]2[C@@H](OCCOC)[C@H](n3ccc(N)nc3=O)O[C@@H]2COP(=O)(S)O[C@H]2C[C@H](n3cc(C)c(=O)[nH]c3=O)O[C@@H]2COP(=O)(S)O[C@H]2C[C@H](n3cc(C)c(=O)[nH]c3=O)O[C@@H]2COP(=O)(S)O[C@H]2C[C@H](n3cc(C)c(=O)[nH]c3=O)O[C@@H]2COP(=O)(S)O[C@H]2[C@@H](OCCOC)[C@H](n3cnc4c(=O)[nH]c(N)nc43)O[C@@H]2COP(=O)(S)O[C@H]2[C@@H](OCCOC)[C@H](n3cnc4c(N)ncnc43)O[C@@H]2COP(=O)(S)O[C@H]2C[C@H](n3cc(C)c(=O)[nH]c3=O)O[C@@H]2COP(=O)(S)O[C@H]2[C@@H](OCCOC)[C@H](n3cnc4c(N)ncnc43)O[C@@H]2CO)O[C@H]1n1ccc(N)nc1=O (some centres not stated),IC50,BCL1,2.2 µM
Cc1cn(CC(=O)N(CCNC(=O)CN(CCNC(=O)CN(CCNC(=O)CN(CCNC(=O)CN(CCNC(=O)CN(CCNC(=O)CN(CCN)C(=O)Cn2cnc3c(N)ncnc32)C(=O)Cn2cc(C)c(=O)[nH]c2=O)C(=O)Cn2cnc3c(N)ncnc32)C(=O)Cn2cnc3c(=O)[nH]c(N)nc32)C(=O)Cn2cc(C)c(=O)[nH]c2=O)C(=O)Cn2cc(C)c(=O)[nH]c2=O)CC(=O)NCCN(CC(=O)NCCN(CC(=O)NCCN(CC(=O)NCCN(CC(=O)NCCN(CC(=O)NCCN(CC(=O)NCCN(CC(=O)NCCN(CC(=O)N[C@@H](CCCCN)C(N)=O)C(=O)Cn2cnc3c(N)ncnc32)C(=O)Cn2cnc3c(=O)[nH]c(N)nc32)C(=O)Cn2cnc3c(N)ncnc32)C(=O)Cn2cc(C)c(=O)[nH]c2=O)C(=O)Cn2ccc(N)nc2=O)C(=O)Cn2ccc(N)nc2=O)C(=O)Cn2cnc3c(N)ncnc32)C(=O)Cn2ccc(N)nc2=O)c(=O)[nH]c1=O,IC50,BCL1,3.2 µM
Cc1cn(CC(=O)N(CCNC(=O)CN(CCN)C(=O)Cn2ccc(N)nc2=O)CC(=O)NCCN(CC(=O)NCCN(CC(=O)NCCN(CC(=O)NCCN(CC(=O)NCCN(CC(=O)NCCN(CC(=O)NCCN(CC(=O)NCCN(CC(=O)NCCN(CC(=O)NCCN(CC(=O)NCCN(CC(=O)NCCN(CC(=O)NCCN(CC(=O)N[C@@H](CCCCN)C(N)=O)C(=O)Cn2cnc3c(N)ncnc32)C(=O)Cn2ccc(N)nc2=O)C(=O)Cn2cnc3c(N)ncnc32)C(=O)Cn2cc(C)c(=O)[nH]c2=O)C(=O)Cn2ccc(N)nc2=O)C(=O)Cn2cc(C)c(=O)[nH]c2=O)C(=O)Cn2cnc3c(N)ncnc32)C(=O)Cn2ccc(N)nc2=O)C(=O)Cn2cnc3c(N)ncnc32)C(=O)Cn2ccc(N)nc2=O)C(=O)Cn2cnc3c(=O)[nH]c(N)nc32)C(=O)Cn2cnc3c(N)ncnc32)C(=O)Cn2ccc(N)nc2=O)c(=O)[nH]c1=O,IC50,BCL1,1 µM
Cc1cn(CC(=O)N(CCN)CC(=O)NCCN(CC(=O)NCCN(CC(=O)NCCN(CC(=O)NCCN(CC(=O)NCCN(CC(=O)NCCN(CC(=O)NCCN(CC(=O)NCCN(CC(=O)NCCN(CC(=O)NCCN(CC(=O)NCCN(CC(=O)NCCN(CC(=O)NCCN(CC(=O)NCCN(CC(=O)N[C@@H](CCCCN)C(N)=O)C(=O)Cn2cnc3c(=O)[nH]c(N)nc32)C(=O)Cn2cnc3c(N)ncnc32)C(=O)Cn2cnc3c(N)ncnc32)C(=O)Cn2cnc3c(N)ncnc32)C(=O)Cn2cnc3c(=O)[nH]c(N)nc32)C(=O)Cn2cnc3c(N)ncnc32)C(=O)Cn2cnc3c(=O)[nH]c(N)nc32)C(=O)Cn2cnc3c(N)ncnc32)C(=O)Cn2cc(C)c(=O)[nH]c2=O)C(=O)Cn2ccc(N)nc2=O)C(=O)Cn2ccc(N)nc2=O)C(=O)Cn2cnc3c(N)ncnc32)C(=O)Cn2ccc(N)nc2=O)C(=O)Cn2cc(C)c(=O)[nH]c2=O)c(=O)[nH]c1=O,IC50,BCL1,3 µM

# Source: ChEMBL document CHEMBL1155469, “Peptide nucleic acids conjugated to short basic peptides show improved pharmacokinetics and antisense activity in adipose tissue” (J Med Chem, 2010)
